Compound activity as filed in PubChem BioAssay.
Rce1 inh: yeast Rce1p protease inhibitors, primary screen, biochemical, fluorescence, cell-free homogeneous | CAAX prenyl protease 2 (Saccharomyces cerevisiae (strain ATCC 204508 / S288c)), Q03530 | yeast membranes, quenched prenylated peptide cleavage fluorescence | calls only | actives 0.27% (n = 290,000);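 active = fall in fluorescence gain of 50% or more versus controls, with final raw signal at or below 3038400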;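 also: plate controls were neutral control wells for no effect and wells lacking membranes for full effect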
Target sequence (Q03530 whole entry, looked up): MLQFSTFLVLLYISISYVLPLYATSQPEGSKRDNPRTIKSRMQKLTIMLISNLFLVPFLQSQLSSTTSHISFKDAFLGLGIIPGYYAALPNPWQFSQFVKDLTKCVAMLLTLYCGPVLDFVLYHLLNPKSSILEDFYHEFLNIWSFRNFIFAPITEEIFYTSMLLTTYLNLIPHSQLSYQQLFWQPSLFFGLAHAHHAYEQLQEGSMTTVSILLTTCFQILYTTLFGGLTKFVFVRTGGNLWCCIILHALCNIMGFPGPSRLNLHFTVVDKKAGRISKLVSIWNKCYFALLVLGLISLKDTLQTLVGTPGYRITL
FXN GAA850 act: FXN promoter activators, primary screen, cell-based, luciferase luminescence, HEK293 lucGAA850 | HEK293 lucGAA850 FXN promoter luciferase reporter, 24 h; percent of 10 µM SAHA response | activation, % at 6 µM | actives 0.56% (n = 360,000) | AID 540364, 2011;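 active = activation above the average of all compounds screened plus 3 SD, cutoff fixed separately per campaign, cut at about 7.5% in these data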;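 also: 0% = DMSO wells and 100% = 10 µM SAHA wells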
proCasp3 act: activators of human procaspase-3 D3A mutant, primary screen, biochemical, absorbance, PC-3 D3A mutant, single concentration; Caspase-3 (Homo sapiens), P42574; recombinant procaspase-3 D3A, Ac-DEVD-pNA absorbance 405 nm; activation, % at 8.5 µM; actives 0.11% (n = 330,000); AID 463141, 2010;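 active = activation above the mean of all tested compounds plus 3 SD, cut at about 21% in these data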;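 also: 0% = DMSO alone and 100% = DMSO wells spiked with extra 5 µM PC-3 D3A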
Target sequence (P42574 whole entry D9A/D28A/D175A): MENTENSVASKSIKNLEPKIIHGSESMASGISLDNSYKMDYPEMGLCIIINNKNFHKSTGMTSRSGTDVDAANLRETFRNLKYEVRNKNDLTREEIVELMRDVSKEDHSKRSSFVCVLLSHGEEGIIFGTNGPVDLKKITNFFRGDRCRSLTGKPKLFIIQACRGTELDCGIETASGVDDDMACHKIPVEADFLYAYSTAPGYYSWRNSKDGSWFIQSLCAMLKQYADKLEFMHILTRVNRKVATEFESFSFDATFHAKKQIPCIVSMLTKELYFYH
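Assay system – Procaspase-3 D3A mutant, all three cleavage aspartates alanine · Controls – DMSO-only low control, 5 µM PC-3 D3A high control · Schedule – 1 h compound preincubation, 2 h substrate hydrolysis at 25 °C · Signal – 405 nm absorbance of p-nitroaniline, reads at 0 and 120 min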
procasp7 counter: procaspase-7 activators, primary screen, counter-screen for procaspase-3 activator project, biochemical, absorbance, HTS, human; recombinant procaspase-7, Ac-DEVD-pNA absorbance 405 nm; D23A/D198A/D206A triple mutant, cannot self-cleave; scale: DMSO 0, 5 µM enzyme 100; activation, % at 8.5 µM; AID 463210, 2010; actives 0.093% (n = 330,000); Caspase-7 (Homo sapiens), P55210;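 active = percent activation above the screen-wide mean plus 3 SD, cut at about 25% in these data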
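buffer or medium = Zinc-free HEPES/NaCl buffer, pH 7.4 | material = Procaspase-7 triple mutant (PC-7 D3A) | input = 2 µM procaspase-7 mutant as dispensed | signal = Epi-absorbance of released pNA at 405 nm, two timepoints | timing = 1 h preincubation, 2 h reaction | replicates = singlicate compound testing | evaluation = % activation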
pCIP destab: p/CIP-EGFP fusion destabilizers, primary screen, fluorescence, F442A cells; decrease of EGFP signal, % at 10 µM; AID 1984, 2009; 16 h; actives 0.01% (n = 290,000);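 active = EGFP signal decrease of at least 30% at 10 µM or well 3 SD below plate mean, unless failing retest; inactive = the rest, including hits failing retest or dose response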
Hep lipid drop: inhibitors of hepatocyte lipid droplet formation, primary screen, imaging, high-throughput imaging, BODIPY stain. actives 0.4% (n = 240,000). AID 1656, 2009. inhibition, % at 6.5 µM. AML12 mouse hepatocytes, oleate lipid droplets;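 active = lipid droplet intensity inhibited by at least 50%, with more than 500 cells counted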
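Material – AML12 mouse liver cells · Also added – oleate loading, 100 µM · Compound dosing – 6.5 µM single-point dosing · Times – overnight treatment with compound plus oleate · Measured by – fluorescence imaging, 20x objective, two fields per well · Read-out – percent inhibition of filter-corrected integrated lipid droplet intensity per well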
Active calls of the source: *; i = inactive; . = no result shown; + = active, no number. Compounds with a hit are over-represented: about 1.2% of the library has one in this group of screens.

SMILES	Rce1 inh	FXN GAA850 act	proCasp3 act	procasp7 counter	pCIP destab	Hep lipid drop
CC(/C=N\NC(=O)CN1CCN(S(=O)(=O)c2ccc(C)cc2)CC1)=C\c1ccccc1	+	1.2	2.6	-0.1	-3.7	-14.4
Nc1ccccc1SC(CC(=O)c1ccccc1)c1ccc([N+](=O)[O-])cc1 (centres undefined)	.	8.0*	.	.	.	.
CCN(CC)Cc1c(O)ccc2c(=O)c(-c3ccccc3OC)coc12	+	0.6	3.8	7.7	3.5	-5.3
C[C@H]1CN([C@@H](C)CO)C(=O)CCCn2nncc2CO[C@@H]1CN(C)S(=O)(=O)c1ccc(-c2ccccc2)cc1	.	-1.8	.	.	.	.
CC1CCCN(C(=O)Cn2nnc(-c3ccc([N+](=O)[O-])cc3)n2)C1 (centres undefined)	i	2.0	-6.2	-6.2	-1.7	.
CCc1nc2c(OCc3ccc(F)c(F)c3)cccn2c1N(C)C(=O)c1ccncc1	.	-2.4	.	.	.	.
O=C1NC(c2ccccc2)N=C2Oc3ccccc3C=C12 (centres undefined)	.	-2.6	.	.	.	.
Cc1ccc(-c2cc3cccc[n+]3cc2-c2ccc(C)cc2)cc1	+	-10.0	6.7	2.3	-23.8	-29.3
O=C(NCCc1ccccc1)c1cc(S(=O)(=O)N2CCCCC2)c[nH]1	.	-0.3	.	.	.	.
COC(=O)C1=C(NC(=O)c2cccs2)CCS1	.	.	.	.	-7.9	.
C[C@@H]1CN([C@H](C)CO)S(=O)(=O)c2ccc(C#Cc3ccccc3F)cc2O[C@@H]1CN(C)C(=O)Cc1ccccc1	.	-2.3	.	.	.	.
Cc1ccccc1CS(=O)(=O)Cc1ccc(C(=O)NC2CCCCC2)o1	i	0.2	8.5	-2.6	-5.6	-5.7
COc1ccc(Cn2c(N)c(S(=O)(=O)c3cccs3)c3nc4ccccc4nc32)cc1	+	-2.3	-7.6	13.0	-3.1	.
O=C(COC(=O)c1ccccc1Cc1ccccc1)NC1CCS(=O)(=O)C1 (centres undefined)	+	1.6	0.6	3.3	-4.9	1.2
N#CC(C#N)=C1NC(N)=C(C#N)C(c2ccccc2)=C1C#N	+	-0.5	-5.6	-11.2	-0.4	.
O=C(NC(c1ccccc1)c1cnccn1)C1CCN(CCOc2ccc(Cl)cc2Cl)CC1 (centres undefined)	.	0.0	.	.	.	.
CCN1CCCC1CNC(=O)c1cc2cc(F)ccc2[nH]1 (centres undefined)	i	1.3	4.9	-0.4	10.3	.
O=C1[C@H]2[C@@H](c3ccc(F)cc3)N3C(=O)N(c4cccc(Br)c4)C(=O)[C@@]3(Cc3ccc(Cl)cc3)[C@H]2C(=O)N1C1CCCCC1	i	-0.1	-0.9	-7.5	-6.6	-0.2
COc1ccc(N2CCN(C(=O)c3cc(-c4cccs4)nc4ccccc34)CC2)cc1	+	0.3	9.2	0.4	-9.1	-12.9
CN(CCOCCOc1ccc(Cl)cc1Br)Cc1ccccc1	i	2.6	-5.1	0.6	37.8*	-9.8
Brc1ccc(-c2cn3nc4c(nc3n2)CCCC4)cc1	i	2.7	3.3	-1.0	-10.0	-9.4
Cc1cc(N2CCOCC2)n2cc(-c3ccccc3)nc2n1	+	-0.6	-4.9	6.6	6.8	-1.0
CCN(CCn1cccn1)C(=O)c1cc(COc2cc(C)ccc2C)on1	i	5.1	.	.	-4.7	-8.6
N#Cc1c(-c2ccco2)cc(C2CC2)nc1N	i	5.7	1.1	3.0	-20.5	.
S=C(Nc1ccccc1)Nc1nc2ccccc2n1CCOc1ccc(Br)cc1	i	-0.3	0.4	-7.1	-6.8	-10.5
SMILES	Rce1 inh	FXN GAA850 act	proCasp3 act	procasp7 counter	pCIP destab	Hep lipid drop
Nc1ccccc1SC(CC(=O)c1ccccc1)c1cccc([N+](=O)[O-])c1 (centres undefined)	.	11.3*	.	.	.	.
CN(CC(=O)Nc1ccc(F)c(F)c1F)C(=O)c1ccc(=O)[nH]c1	i	-1.8	-1.2	0.3	-4.8	-2.4
C#CC(=O)N(c1ccc(OC)cc1OC)C(C(=O)NC1CCCC1)c1cccs1 (centres undefined)	.	-15.2	-4.5	1.8	-8.1	122.6*
Cc1ccccc1N=C1Nc2ccccc2N[C@]12C[C@H]1CCC(=O)N3CC[C@@H](C2)[C@@H]13	.	-1.4	.	.	.	.
COc1cc2cc(C(=O)N(C)Cc3ccccc3)[nH]c2cc1OC	i	0.1	.	.	-7.3	2.5
CCn1c(-c2cccs2)nc2ccccc21	+	1.5	2.1	0.7	1.1	-3.7
CCCS(=O)(=O)NC(=O)C1(C)CCCN(C(=O)c2ccccc2OC(F)(F)F)C1 (centres undefined)	.	2.2	.	.	.	.
Cc1ccc(S(=O)(=O)Oc2ccc(C3C4=C(CCCC4=O)N(CCC(=O)O)C4=C3C(=O)CCC4)cc2Cl)cc1	+	0.8	-0.6	1.1	-4.6	1.8
COc1ccc(C2CC(c3ccccc3Br)=NN2c2ccc(S(N)(=O)=O)cc2)cc1 (centres undefined)	.	-0.8	20.7	16.4	.	.
CCN(CC)CCN(C(=O)c1ccc2ccccc2c1)c1nc2cc3c(cc2s1)OCO3	+	-0.1	4.0	4.3	-13.2	1.1
Cc1ccc(/C(=N\S(=O)(=O)c2ccc(Br)cc2)Nc2ccccc2C)cc1	i	-0.2	2.2	9.7	-0.9	-7.8
O=C(Oc1c(CN2CCOCC2)cc(Cl)c2cccnc12)c1ccc(F)cc1	i	-0.2	-5.0	7.0	-3.9	-6.3
O=C(/C=C/c1cn(-c2ccccc2)nc1-c1cccs1)NCCN1CCOCC1	+	-0.3	-0.4	5.7	-16.1	13.2
Cc1ccc(CN2C(=O)C(C)Sc3ccc(C#N)cc32)cc1 (centres undefined)	.	3.6	.	.	.	.
CCOC(=O)c1c(C)nc(-c2ccccc2)nc1NC(C)=O	i	0.9	-1.7	-3.1	-12.3	.
CCOc1ccccc1CNC(=O)c1cc2occc2n1C	+	0.0	6.5	1.9	-4.2	-9.3
COc1ccc(Br)cc1C(=O)Nc1cc(C)cc(C)c1	+	-0.5	0.4	-7.8	-8.8	.
COC(=O)c1cccc(NC(=O)CCNC(=O)c2ccco2)c1	i	3.5	0.6	1.0	3.7	11.5
Cc1cccc(NC(=O)Nc2ccc(Br)cc2)n1	i	5.5	3.8	4.8	12.8	15.5
